Results from different studies.
Lines come from different studies, so protocols differ.
Target: Inhibitor of nuclear factor kappa-B kinase subunit beta (IKBKB, Homo sapiens, UniProt O14920)
Residues used in one study (O14920 1-756): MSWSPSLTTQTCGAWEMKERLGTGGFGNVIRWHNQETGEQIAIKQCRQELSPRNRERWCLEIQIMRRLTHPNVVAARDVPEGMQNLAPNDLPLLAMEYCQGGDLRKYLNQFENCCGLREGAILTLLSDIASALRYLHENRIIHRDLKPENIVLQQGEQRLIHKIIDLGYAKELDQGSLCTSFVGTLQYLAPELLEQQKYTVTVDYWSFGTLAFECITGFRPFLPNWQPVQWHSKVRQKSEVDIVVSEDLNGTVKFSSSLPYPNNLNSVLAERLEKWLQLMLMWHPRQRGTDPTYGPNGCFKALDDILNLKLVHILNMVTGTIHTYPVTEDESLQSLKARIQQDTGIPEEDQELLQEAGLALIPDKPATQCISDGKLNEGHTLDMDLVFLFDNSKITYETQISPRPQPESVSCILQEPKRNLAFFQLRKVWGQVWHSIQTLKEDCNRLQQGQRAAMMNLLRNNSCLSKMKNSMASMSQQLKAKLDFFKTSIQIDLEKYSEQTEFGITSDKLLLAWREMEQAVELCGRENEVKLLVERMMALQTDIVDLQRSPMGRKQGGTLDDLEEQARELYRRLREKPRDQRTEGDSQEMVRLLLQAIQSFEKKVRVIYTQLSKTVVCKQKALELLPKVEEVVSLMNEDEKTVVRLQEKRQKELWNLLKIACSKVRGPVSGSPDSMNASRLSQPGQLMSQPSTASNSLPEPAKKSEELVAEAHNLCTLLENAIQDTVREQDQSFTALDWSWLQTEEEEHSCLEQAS

| Compound | assay | setting | remaining binding [%] |
| --- | --- | --- | --- |
| c1cncc(-c2cccc(Nc3nccc(NC4CCCCC4)n3)c2)c1 | binding, competition with immobilised ligand | 10 µM | 89 |
| O=C(Nc1c[nH]nc1C(=O)NC1CCNCC1)c1cc(F)cc(F)c1 | binding, competition with immobilised ligand | 1 µM | 100 |
| C[C@@H]1CCN(c2nccc(-c3cnn4ncccc34)n2)C1 | binding, competition with immobilised ligand | 1 µM | 77 |
| C=CC(=O)N1CCC(C(=O)NCC(=O)N2CCN(c3nc(-c4cnc(N)nc4C(F)F)nc(N4CCOCC4)n3)CC2)CC1 | binding, competition with immobilised ligand | 1 µM | 73 |
| CN(C)CC#Cc1ccc(OCCCc2sc(N3CCc4cccc(C(=O)Nc5nc6ccccc6s5)c4C3)nc2C(=O)O)c(F)c1 | cell-free assay, competition with immobilised ligand | 1 µM | 72 |
| Cc1cnc(Nc2ccc(C(=O)N3CCC(N4CCCC4)CC3)cc2)nc1-c1cc2ccccc2s1 | binding, competition with immobilised ligand | 1 µM | 0 |
| O=C(O)c1cc(-c2ccc(C3CCNCC3)cc2)c2ccc(-c3ccc(C(F)(F)F)cc3)cc2c1 | cell-free assay, competition with immobilised ligand | 1 µM | 100 |
| O=C(NCCCN1CCOCC1)c1ccc(Nc2ncc(Cl)c(-c3ccc(Cl)s3)n2)cc1 | binding, competition with immobilised ligand | 1 µM | 23 |
| CC1CCCN1c1nccc(-c2cnn3ncccc23)n1 (stereo not shown) | binding, competition with immobilised ligand | 1 µM | 100 |
| COc1ncc2cc3ccccc3nc2c1C#N | cell-free assay, competition with immobilised ligand | 5 µM | 96 |
| CCOC(=O)c1cc2cc(-c3cc(C(=O)NCc4ccc(C(=O)O)cc4)nn3C)ccc2[nH]1 | cell-free assay, competition with immobilised ligand | 0.1 µM | 100 |
| C[C@@H]1CN(c2ccc3ncc(-c4ccc5[nH]nc(C6CC6)c5c4)n3n2)C[C@H](C)O1 | binding, competition with immobilised ligand | 50 nM | 88 |
| CCCCN(CCCC)C(=O)CN1C[C@H](c2cc(OC)c3c(c2)OCO3)[C@@H](C(=O)O)[C@@H]1CC(C)(C)CCC | cell-free assay, competition with immobilised ligand | 1 µM | 81.5 |
| CNC(=O)[C@@H]1CC[C@@H](n2c(-c3ccc4cnccc4c3)nc3ccc(C(=O)NCc4cccc(C(N)=O)c4)cc32)C1 | binding, competition with immobilised ligand | 1 µM | 100 |
| CCCOc1ccc([C@@H]2[C@@H](C(=O)O)[C@H](c3ccc4c(c3)OCO4)CN2CC(=O)Nc2c(CC)cccc2CC)cc1 | cell-free assay, competition with immobilised ligand | 1 µM | 94 |
| c1cnn2ncc(-c3ccnc(N4CCC45COC5)n3)c2c1 | binding, competition with immobilised ligand | 1 µM | 40 |
| O=C(c1ccc(Nc2ncc(Cl)c(-c3cc4ccccc4s3)n2)cc1)N1CCC(N2CCCC2)CC1 | binding, competition with immobilised ligand | 1 µM | 0.1 |
| CN(c1nccc(-c2cnn3ncccc23)n1)C1CC1 | binding | 1 µM | 100 |
| CN1CCN(c2cnc3c(C4CCN(C(=O)c5ccc(OC(F)(F)F)cc5N)CC4)ncnc3c2)CC1 | cell-free assay, competition with immobilised ligand | 1 µM | 100 |
| N[C@H]1CCN(c2nccc(-c3cnn4ncccc34)n2)C1 | binding, competition with immobilised ligand | 1 µM | 91 |
| CSc1cccnc1N1CCN(Cc2nc3ccccc3[nH]2)CC1 | cell-free assay, competition with immobilised ligand | 1 µM | 86 |
| CN(C)c1nccc(-c2cnn3ncccc23)n1 | binding, competition with immobilised ligand | 1 µM | 84 |
| COc1cnc(Nc2cccc(S(N)(=O)=O)c2)nc1N1CCN(c2ccccc2)CC1 | binding, competition with immobilised ligand | 1 µM | 94 |
| C[C@@H](c1ccc(-n2cnc3c(N)ncnc32)cc1)N1CCc2nn(C)c(Cc3ccccc3)c2C1=O | binding, competition with immobilised ligand | 0.1 µM | 68 |
| F[C@@H]1CCN(c2nccc(-c3cnn4ncccc34)n2)C1 | binding, competition with immobilised ligand | 1 µM | 100 |
